Source: PubChem BioAssay
Calb FLC – affects C. albicans growth with fluconazole. C. albicans CaCi-2 (fluconazole-resistant clinical isolate) + fluconazole, Alamar Blue growth, 48 h. growth inhibition, % (concentration not given with the values). hit rate 0.57% among 300,000;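 active means growth inhibition above about 58% in most replicates, limit read from the data, passing the limit was not always enough; inconclusive means exactly half the replicates above a set limit; inactive means most replicates below a set limit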;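 further: all wells also contain fluconazole at 8 µg/ml as a sub-toxic cotreatment; 0% = median of DMSO wells and 100% = median of geldanamycin control wells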
PolyA inh – inhibitors of polyadenylation in S. cerevisiae; S. cerevisiae SKY197-pL101 polyadenylation reporter, beta-gal luminescence; efflux-impaired pdr1/pdr3 knockout yeast; score 100 = 6 SD above DMSO; activity score, % at 12 µM; hit rate 0.02% among 300,000; AID 1875;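 active means lowest replicate activity score at least 50, where 100 means six control SD above control mean; inconclusive means lowest score under 50 but half or more replicates reach 50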;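 further: yeast exposed to compound for 9 h at 30 °C; higher score means more reporter readthrough which indicates perturbed polyadenylation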
T cruzi inh – blocks replication of Trypanosoma cruzi | T. cruzi beta-gal in NIH3T3, luminescence, 90 h | inhibition, % (concentration not given with the values) | hit rate 1.4% among 300,000;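 active means mean inhibition across valid replicates above about 55%, limit read from the data; inconclusive means mean below that limit but half or more replicates reach it; inactive means mean below it, under half of replicates reach it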;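 further: signal also drops with host cell toxicity which is not excluded here; 0% = plate median of DMSO wells and 100% = zero luminescence signal; higher percent means less beta-gal luminescence so fewer parasites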
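System: Mouse NIH/3T3 fibroblasts infected with β-gal-expressing T. cruzi Tulahuen C4 | Quantity: NIH/3T3 cells, 5,000 per well | Reagent: 5000 reporter trypomastigotes per well | Dosing: Compound pinned at 50 nL/well, DMSO | Schedule: 3 h host attachment, then at least 90 h co-culture | Detection: GalScreen luminescence, 60 min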
Lmaj promast – inhibitors of Leishmania major promastigote growth; inhibition, % at 10 µM; hit rate 9% among 200,000; Leishmania major promastigotes, resazurin fluorescence viability; in the data active means inhibition above about 50%;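 further: promastigotes grown with compound for 44 hours at 28 °C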
NALP1 inh – NALP1 inhibition; inhibition, % at 10 µM; hit rate 0.61% among 280,000; S. cerevisiae NALP1/ASC/caspase-1 growth, X-gal OD620, 72 h; in the data active means inhibition mostly above about 24%, no sharp cut-off; inactive means mostly below about 32%
NALP3 yeast inh – blocks the NALP3 inflammasome reconstituted in yeast | Yeast reconstituted NLRP3/ASC/caspase-1, beta-gal luminescence, 24 h | inhibition, % at 10 µM | hit rate 0.39% among 330,000;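 active means inhibition of 50% or more; inactive means inhibition below 50%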;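 further: plate controls were induced DMSO wells for no effect and uninduced yeast grown without galactose for full effect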
Starred values were filed as active, the others as inactive. This excerpt belongs to a sample that is enriched for hits.

Screening O=C(NNC(=O)c1ccc2c(=O)n3c(nc2c1)CCC3)c1cccc(Cl)c1 returned Calb FLC 11.9, PolyA inh -9.7, T cruzi inh 4.2 and NALP3 yeast inh 14.2.
`CCc1ccc(-c2cc(C(=O)NN3CCOCC3)c3ccccc3n2)cc1` gave Calb FLC 34.6, PolyA inh -17.2, T cruzi inh 0.4, Lmaj promast 4.7, NALP1 inh 10.3 and NALP3 yeast inh 20.0.
CCN(CC(=O)NCc1cccs1)C(=O)CCc1c[nH]c2ccccc12 was read as Calb FLC -13.7, PolyA inh -5.1, T cruzi inh -5.6, Lmaj promast -2.2, NALP1 inh 5.2 and NALP3 yeast inh -2.6.
O=C(/C=C/c1cccs1)Nc1ccc([N+](=O)[O-])cc1 was read as Calb FLC -2.6, PolyA inh -23.5, T cruzi inh -10.7, Lmaj promast 41.5, NALP1 inh 9.8 and NALP3 yeast inh 12.4.
For O=C(CSc1nnc(SCc2cccc3ccccc23)s1)N/N=C/C=C/c1ccccc1[N+](=O)[O-] the results were Calb FLC -4.8, PolyA inh 15.2, T cruzi inh -0.5, Lmaj promast 1.6, NALP1 inh 35.9 and NALP3 yeast inh -3.0.
c1ccc(-c2ccccc2OCCOCCN2CCc3ccccc3C2)cc1 was read as Calb FLC 0.5, PolyA inh -6.5, T cruzi inh 29.3, Lmaj promast 76.8*, NALP1 inh 17.8 and NALP3 yeast inh 31.1.
For CCN1CCN(c2ccc(NC(=O)c3ccc([N+](=O)[O-])o3)cc2Cl)CC1 the results were Calb FLC inconclusive, PolyA inh -6.2, T cruzi inh 91.5*, Lmaj promast 100.7* and NALP1 inh 8.0.
`CCOc1ccc(C(=O)Nc2cccc(-c3nc4ccccc4[nH]3)c2C)cc1[N+](=O)[O-]` gave Calb FLC -3.3, PolyA inh -8.5, T cruzi inh 16.9, Lmaj promast 50.9*, NALP1 inh 7.4 and NALP3 yeast inh 12.1.
Cc1cc(C)c2nc(NC(=O)c3cccc(S(=O)(=O)N4CCc5ccccc54)c3)sc2c1 was read as Calb FLC -1.0, PolyA inh 9.4, T cruzi inh 11.0, Lmaj promast 17.4, NALP1 inh 21.7 and NALP3 yeast inh 23.8.
Screening Cc1ccc(OCCn2c(C3CC(=O)N(Cc4ccccc4)C3)nc3ccccc32)cc1 (configuration not stated) returned Calb FLC 0.7, PolyA inh -5.2, T cruzi inh 5.0, Lmaj promast 91.5*, NALP1 inh 17.6 and NALP3 yeast inh 7.7.
For Cc1cc(C)n2nc(/C(C#N)=C/c3ccccn3)c(C#N)c2n1 the results were Calb FLC -10.2, PolyA inh 16.0, T cruzi inh -42.1, Lmaj promast 97.0*, NALP1 inh 19.0 and NALP3 yeast inh 32.5.
For COc1ccc(C2NC(c3ccc(OC)cc3)C(c3ccccc3)C(=O)C2c2ccccc2)cc1 (configuration not stated) the results were Calb FLC 28.1, PolyA inh 1.1, T cruzi inh 1.1, Lmaj promast 98.2*, NALP1 inh 12.3 and NALP3 yeast inh 11.5.
For CNCc1c(OCc2ccc(F)cc2)ccc2ccccc12 the results were Calb FLC -26.5, PolyA inh -6.3, T cruzi inh 26.1, Lmaj promast 62.6*, NALP1 inh 9.9 and NALP3 yeast inh 15.4.
For CCn1c(=O)c(C(=O)Nc2ncccc2C)c(O)c2ccccc21 the results were Calb FLC 96.1*, PolyA inh 11.1, T cruzi inh -18.8, Lmaj promast 2.9, NALP1 inh 7.1 and NALP3 yeast inh -5.8.
Cc1cccc(OCCOc2ccccc2C=C(C#N)C#N)c1 was read as Calb FLC 9.4, PolyA inh -9.5, T cruzi inh -9.1, Lmaj promast 93.9* and NALP1 inh 33.9.
Screening CCN1CCc2c(sc(NC(=O)c3ccc4ccccc4c3)c2C(N)=O)C1 returned PolyA inh 20.0, T cruzi inh 61.8*, NALP1 inh 3.9 and NALP3 yeast inh 32.9.
Screening COc1ccc(Oc2nnc(-c3ccc(C)cc3)c3ccccc23)cc1 returned Calb FLC -0.6, PolyA inh 3.3, T cruzi inh -13.9, Lmaj promast -4.0, NALP1 inh 3.0 and NALP3 yeast inh 12.7.
For Cc1c(C)n(CCN(C)C)c2ccc(C(=O)OCCN(C)C)cc12 the results were Calb FLC 4.3, PolyA inh 2.5, T cruzi inh 32.6 and NALP1 inh 18.4.
Screening O=C(NCc1cccc(C(F)(F)F)c1)C1CCC(=O)N(C2CCCCCC2)C1 (configuration not stated) returned Calb FLC -2.7, PolyA inh 19.1, T cruzi inh 5.9, NALP1 inh -1.1 and NALP3 yeast inh 6.4.
`COC(=O)c1cc(C(=O)N2CCN(c3cccc(C)c3C)CC2)cc([N+](=O)[O-])c1` gave Calb FLC 15.8, PolyA inh 102.5*, T cruzi inh -28.3, Lmaj promast 8.2, NALP1 inh 20.7 and NALP3 yeast inh 12.2.
O=C(O)c1cnc(-c2ccccc2)nc1Sc1ccc(Cl)cc1 was read as Calb FLC 98.7*, PolyA inh -25.2, T cruzi inh -9.2, Lmaj promast -10.5, NALP1 inh -0.3 and NALP3 yeast inh 25.7.
CCS(=O)(=O)N1Cc2ccccc2CC1C(=O)Nc1nc2ccccc2s1 (configuration not stated) was read as Calb FLC -13.9, PolyA inh 0.7, T cruzi inh 8.4, Lmaj promast 67.0*, NALP1 inh 18.6 and NALP3 yeast inh 4.4.
CC1CCc2c(sc3nc(CN4CCOCC4)nc(N4CCc5ccccc5C4)c23)C1 (configuration not stated) was read as Calb FLC 17.9, PolyA inh 5.6, T cruzi inh 15.9, Lmaj promast 13.3, NALP1 inh 10.8 and NALP3 yeast inh 28.1.
CC(=O)N(c1ccccc1C)C1CCCC1 was read as Calb FLC inconclusive, PolyA inh -7.5, T cruzi inh -4.1, Lmaj promast -1.6, NALP1 inh 7.9 and NALP3 yeast inh -45.1.
Cc1ccc(N(Cc2ccco2)C(=O)c2ccc(N3CCCCC3)c([N+](=O)[O-])c2)cc1 was read as Calb FLC 0.6, PolyA inh -0.7, T cruzi inh 56.2*, Lmaj promast 27.8, NALP1 inh 26.3 and NALP3 yeast inh 18.7.
`Cc1cccc(C)c1NC(=O)CN(C)C(=O)CN1C(=O)NC2(CCCC2)C1=O` gave Calb FLC 1.9, PolyA inh 11.4, T cruzi inh -8.6 and NALP3 yeast inh -7.3.
Screening C=CCNCCOCCOc1ccc(C)cc1Br returned Calb FLC 4.1, PolyA inh -8.6, T cruzi inh 56.1*, Lmaj promast 98.7*, NALP1 inh 44.1 and NALP3 yeast inh 18.3.
Cn1ccnc1SCC(=O)c1cccc(C(F)(F)F)c1 was read as Calb FLC 3.9, PolyA inh -1.0, T cruzi inh -8.0, NALP1 inh 14.1 and NALP3 yeast inh 13.4.
`N=c1c2c(ncn1CCCO)Oc1ccc3ccccc3c1C2c1ccccc1` (configuration not stated) gave Calb FLC 29.4, PolyA inh 8.2, T cruzi inh 21.7, NALP1 inh 4.8 and NALP3 yeast inh 12.9.
